Values belong to the molecule of their own block, whether it stands above or below them. Active and inactive are the calls of the source. The rule behind the calls is not given here.
Columns and labels:
[1] = molecular target: Mediator of RNA polymerase II transcription subunit 23 (Homo sapiens); test: Inhibition of ESX-Med23 interaction assessed as binding affinity to Med23 (352-625) by fluorescence polarization
[2] = molecular target: T1, ETS-related transcription factor Elf-3/Vitamin D3 receptor-interacting protein (ESX/MED23) (Homo sapiens) (UniProt Q9ULK4+P78545); test: Inhibition of ESX-Med23 interaction in human SK-BR-3 cells assessed as down regulation of ErbB2 expression at 25 uM by Western blotting; format: cell-based
In short: (§1)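 SkBr3 cells treated 6 h with compound in DMSO at 0.625–50 μM (comparator 10, 50 μM), DMSO control; ErbB2 protein level by Western blot.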

[3] = molecular target: T1, ETS-related transcription factor Elf-3/Vitamin D3 receptor-interacting protein (ESX/MED23) (Homo sapiens); test: Inhibition of ESX-Med23 interaction in human BT474 cells assessed as down regulation of ErbB2 expression up to 50 uM by Western blotting; format: cell-based; settings: BT-474
SK-BR-3 = test: Cytotoxicity against human SK-BR-3 cells after 24 hrs by WST-1 assay; format: functional, cell-based
[4] = molecular target: T1, ETS-related transcription factor Elf-3/Vitamin D3 receptor-interacting protein (ESX/MED23) (Homo sapiens); test: Inhibition of ESX-Med23 interaction in human BT474 cells assessed as down regulation of ErbB2 expression after 24 hrs by Western blotting; format: cell-based; settings: BT-474
[5] = molecular target: T1, ETS-related transcription factor Elf-3/Vitamin D3 receptor-interacting protein (ESX/MED23) (Homo sapiens); test: Inhibition of ESX-Med23 interaction in human BT474 cells assessed as reduction in ErbB2 mRNA level after 6 hrs by qPCR relative to control; format: cell-based; settings: BT-474
In short: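 BT-474 cells given compound in DMSO at 10 μM for 6 h; ErbB2 mRNA quantified by qPCR, normalized to GAPDH and expressed relative to DMSO; average of 16 experiments each in quadruplicate, s.e.m., Student's t-test.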

[6] = molecular target: T1, ETS-related transcription factor Elf-3/Vitamin D3 receptor-interacting protein (ESX/MED23) (Homo sapiens); test: Inhibition of ESX-Med23 interaction in human SK-BR-3 cells assessed as down regulation of ErbB2 expression by Western blotting; format: cell-based
In short: as §1

SCC-15 = test: Cytotoxicity against human SCC15 cells; format: functional, cell-based
MCF7 = test: Cytotoxicity against human MCF7 cells after 24 hrs by WST-1 assay; format: functional, cell-based; settings: MCF7, 24 h
SCC-25 = test: Cytotoxicity against human SCC25 cells; format: functional, cell-based
CAL-27 = test: Cytotoxicity against human CAL27 cells; format: functional, cell-based

T1 sequence (P78545 whole entry, looked up): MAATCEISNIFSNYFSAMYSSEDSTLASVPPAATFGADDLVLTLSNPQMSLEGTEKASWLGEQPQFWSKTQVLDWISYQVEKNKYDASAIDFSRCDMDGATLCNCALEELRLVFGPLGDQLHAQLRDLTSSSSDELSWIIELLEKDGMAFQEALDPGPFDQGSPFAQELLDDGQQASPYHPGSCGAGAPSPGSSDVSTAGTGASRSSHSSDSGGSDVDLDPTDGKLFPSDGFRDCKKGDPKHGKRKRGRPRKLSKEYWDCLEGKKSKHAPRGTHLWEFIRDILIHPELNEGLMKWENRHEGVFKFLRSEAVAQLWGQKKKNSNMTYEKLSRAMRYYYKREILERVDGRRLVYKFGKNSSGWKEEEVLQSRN
T1 sequence (Q9ULK4 whole entry, looked up): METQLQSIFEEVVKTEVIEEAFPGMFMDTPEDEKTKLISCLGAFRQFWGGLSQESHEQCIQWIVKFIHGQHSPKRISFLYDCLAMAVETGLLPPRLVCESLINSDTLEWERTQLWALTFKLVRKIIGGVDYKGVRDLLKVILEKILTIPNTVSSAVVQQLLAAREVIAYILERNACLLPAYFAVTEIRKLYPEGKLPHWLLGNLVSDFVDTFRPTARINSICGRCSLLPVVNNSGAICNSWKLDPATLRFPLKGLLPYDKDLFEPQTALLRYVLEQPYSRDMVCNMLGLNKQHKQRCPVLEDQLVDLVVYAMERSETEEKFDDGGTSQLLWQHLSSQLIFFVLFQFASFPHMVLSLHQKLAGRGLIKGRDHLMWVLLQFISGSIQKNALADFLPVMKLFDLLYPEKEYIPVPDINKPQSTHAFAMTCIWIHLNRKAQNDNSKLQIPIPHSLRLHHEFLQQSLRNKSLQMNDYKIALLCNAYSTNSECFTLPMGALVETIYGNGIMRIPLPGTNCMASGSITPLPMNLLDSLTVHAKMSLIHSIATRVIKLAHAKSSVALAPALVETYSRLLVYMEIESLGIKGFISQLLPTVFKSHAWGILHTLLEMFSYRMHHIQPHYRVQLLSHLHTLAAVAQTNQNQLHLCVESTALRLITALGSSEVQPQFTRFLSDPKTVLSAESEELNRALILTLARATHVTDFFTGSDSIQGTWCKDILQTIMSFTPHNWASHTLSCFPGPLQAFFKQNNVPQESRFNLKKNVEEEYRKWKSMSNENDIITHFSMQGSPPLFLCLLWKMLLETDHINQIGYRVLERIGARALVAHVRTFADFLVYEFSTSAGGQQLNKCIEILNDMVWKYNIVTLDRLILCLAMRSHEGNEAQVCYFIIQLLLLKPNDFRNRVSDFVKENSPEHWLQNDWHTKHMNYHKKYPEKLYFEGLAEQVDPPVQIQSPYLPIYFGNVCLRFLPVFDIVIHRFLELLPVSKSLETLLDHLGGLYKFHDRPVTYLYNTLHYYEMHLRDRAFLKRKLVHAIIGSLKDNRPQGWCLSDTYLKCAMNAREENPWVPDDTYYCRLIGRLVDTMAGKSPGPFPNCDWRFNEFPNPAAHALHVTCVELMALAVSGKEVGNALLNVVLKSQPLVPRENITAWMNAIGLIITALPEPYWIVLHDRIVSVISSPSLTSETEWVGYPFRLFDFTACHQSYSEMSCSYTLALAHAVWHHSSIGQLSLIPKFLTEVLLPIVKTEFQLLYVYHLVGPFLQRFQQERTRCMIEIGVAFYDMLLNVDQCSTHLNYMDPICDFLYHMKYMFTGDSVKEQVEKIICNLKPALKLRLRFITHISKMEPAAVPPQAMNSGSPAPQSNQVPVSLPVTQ

Structure (SMILES): CC(C)C[C@]1(CCO)C[C@H](CNC(=S)Nc2ccc(-c3c4ccc(=O)cc-4oc4cc(O)ccc34)c(C(=O)O)c2)ON1Cc1ccc(C(F)(F)F)cc1
Kd [1]: 590 nM

Structure (SMILES): CC(C)C[C@]1(CCO)C[C@H](CN=[N+]=[N-])ON1Cc1ccc2ccccc2c1
Activity [4]: Dose-dependent effect

Structure (SMILES): CC(C)C[C@]1(CCO)C[C@H](CNC(=S)Nc2ccc(-c3c4ccc(=O)cc-4oc4cc(O)ccc34)c(C(=O)O)c2)ON1Cc1ccc2ccccc2c1
Kd [1]: 1000 nM

Structure (SMILES): CC(C)C[C@]1(CCO)C[C@H](CN=[N+]=[N-])ON1Cc1ccc(-c2ccccc2)cc1
Activity [5]: Active
Activity [6]: Active
IC50 (SK-BR-3; SK-BR-3, 24 h): 14 µM
IC50 (SCC-15): 19.2 µM
IC50 (MCF7): 27 µM
IC50 (SCC-25): 19.8 µM
Activity [4]: Dose-dependent effect
IC50 (CAL-27): 21.8 µM

Further lines, with some results ahead:

Activity [2]: Active
Activity [3]: inactive
Structure (SMILES): CC(C)C[C@]1(CCO)C[C@H](CN=[N+]=[N-])ON1Cc1ccccc1
Activity (SK-BR-3): inactive

Kd [1]: 620 nM
Structure (SMILES): CC(C)C[C@]1(CCO)C[C@H](CNC(=S)Nc2ccc(-c3c4ccc(=O)cc-4oc4cc(O)ccc34)c(C(=O)O)c2)ON1Cc1ccc(-c2ccccc2)cc1

Activity [4]: Dose-dependent effect
Structure (SMILES): CC(C)C[C@]1(CCO)C[C@H](CN=[N+]=[N-])ON1Cc1ccc(C(F)(F)F)cc1

Kd [1]: 5900 nM
Structure (SMILES): CC(C)C[C@]1(CCO)C[C@H](CNC(=S)Nc2ccc(-c3c4ccc(=O)cc-4oc4cc(O)ccc34)c(C(=O)O)c2)ON1Cc1ccccc1

From ChEMBL document CHEMBL1154312, “Inhibition of ErbB2(Her2) expression with small molecule transcription factor mimics” (Bioorg Med Chem Lett, 2009)
